We go through two compounds from ChEMBL document CHEMBL3397001, “Metabolic glycoengineering sensitizes drug-resistant pancreatic cancer cells to tyrosine kinase inhibitors erlotinib and gefitinib” (2015).

For assay [1], the target named is Epidermal growth factor receptor (Homo sapiens) (UniProt P00533). The assay is described as follows: Increase in sialylation of EGFR in human SW1990 cells after 48 hrs by mass spectrometry based glycosite and glycan analysis method. The assay is classed as cell-based. The essentials:
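EGFR sialylation in treated cells assessed by mass spectrometry-based glycosite and glycan analysis.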

Assay [2] shares this target. The assay is described as follows: Inhibition of Alexa fluor 488-labeled EGFbinding to EGFR in human SW1990 cells assessed as reduction in available surface bound EGFR at 100 uM after 1 hr by flow cytometry. It is filed as cell-based. The essentials: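 Intact cells incubated with Alexa Fluor 488-labeled EGF for one hour at room temperature, then surface-bound label read by flow cytometry (saturation binding). At least 3 biological replicates; mean ± SEM.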

For assay [3] the target is unchanged. Put plainly: Inhibition of EGFR phosphorylation in human SW1990 cells at 50 and 100 uM by immunofluorescence assay. The assay is classed as cell-based. The essentials: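 Treated cells stimulated with EGF for 2.0 min, fixed, stained with anti-p-EGFR plus FITC-labeled anti-rabbit secondary and DAPI, then imaged by immunofluorescence microscopy.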
Assay [4] has the same target. Put plainly: Inhibition of EGFR phosphorylation in human SW1990 cells at 25 to 100 uM by Western blotting method. It is filed as cell-based. The essentials: (§1)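 Cells exposed to increasing analog levels; lysates immunoblotted for phospho-EGFR and total EGFR. Significance threshold p < 0.05.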
Assay [5] deals with SW1990. Put plainly: Effect on total EGFR levels in human SW1990 cells at 25 to 100 uM by Western blotting method. The assay is classed as functional, cell-based. The essentials: as §1
The target in assay [6] is Epidermal growth factor receptor (Homo sapiens) (UniProt P00533). Put plainly: Inhibition of EGFR-mediated STAT3 phosphorylation in human SW1990 cells at 25 to 100 uM by Western blotting method. The assay is classed as cell-based. The essentials: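 Cells treated at several analog concentrations; lysates immunoblotted for phospho-STAT3, with band intensity quantified by densitometry. At least 3 biological replicates; mean + SEM; p < 0.05.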
Sequence of Epidermal growth factor receptor (Homo sapiens) (P00533 whole entry): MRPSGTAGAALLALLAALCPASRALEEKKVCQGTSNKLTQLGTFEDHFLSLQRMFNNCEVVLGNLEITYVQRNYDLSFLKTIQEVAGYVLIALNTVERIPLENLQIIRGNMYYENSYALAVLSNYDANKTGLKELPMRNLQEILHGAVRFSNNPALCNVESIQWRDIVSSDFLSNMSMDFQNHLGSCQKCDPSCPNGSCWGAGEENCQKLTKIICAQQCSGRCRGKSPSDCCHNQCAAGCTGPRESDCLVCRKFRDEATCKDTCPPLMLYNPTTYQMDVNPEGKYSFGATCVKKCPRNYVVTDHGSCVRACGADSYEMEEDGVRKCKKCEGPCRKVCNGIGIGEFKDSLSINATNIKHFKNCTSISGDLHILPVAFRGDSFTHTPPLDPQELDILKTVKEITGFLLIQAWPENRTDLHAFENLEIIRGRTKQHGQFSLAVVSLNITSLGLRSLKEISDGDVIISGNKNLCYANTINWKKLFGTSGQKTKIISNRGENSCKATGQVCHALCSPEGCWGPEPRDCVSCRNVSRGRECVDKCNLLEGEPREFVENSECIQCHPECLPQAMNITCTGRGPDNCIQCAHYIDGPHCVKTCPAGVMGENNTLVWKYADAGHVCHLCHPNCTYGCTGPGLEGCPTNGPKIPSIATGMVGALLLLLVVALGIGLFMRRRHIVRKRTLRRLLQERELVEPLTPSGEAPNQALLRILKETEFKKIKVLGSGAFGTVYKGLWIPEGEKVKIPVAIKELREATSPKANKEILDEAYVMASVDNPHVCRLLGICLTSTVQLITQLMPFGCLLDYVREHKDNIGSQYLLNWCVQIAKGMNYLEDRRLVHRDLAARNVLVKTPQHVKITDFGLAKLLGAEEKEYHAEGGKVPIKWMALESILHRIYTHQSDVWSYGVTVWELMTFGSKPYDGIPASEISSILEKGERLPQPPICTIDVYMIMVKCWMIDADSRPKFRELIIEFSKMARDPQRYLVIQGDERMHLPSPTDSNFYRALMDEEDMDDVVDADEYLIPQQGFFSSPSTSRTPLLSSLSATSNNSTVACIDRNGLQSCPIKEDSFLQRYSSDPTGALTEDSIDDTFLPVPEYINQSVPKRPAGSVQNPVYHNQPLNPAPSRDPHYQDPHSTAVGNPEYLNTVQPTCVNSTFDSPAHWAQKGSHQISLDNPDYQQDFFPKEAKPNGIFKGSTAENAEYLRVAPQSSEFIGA

In assay [7] the test system is SW1990. The assay is described as follows: Inhibition of cell proliferation of human SW1990 cells at 100 to 300 uM after 48 hrs by cell counting method. It is filed as functional, cell-based.
The subject of assay [8] is SW1990. The assay is described as follows: Inhibition of cell proliferation of human SW1990 cells at 25 and 50 uM after 48 hrs by cell counting method. The assay is classed as functional, cell-based.
The test system of assay [9] is SW1990. The assay is described as follows: Potentiation of erlotinib-induced antiproliferative effect against human SW1990 cells pre-treated with 50 uM compound for 48 hrs followed by erlotinib exposure for additional after 72 hrs by cell counting method. It is filed as functional, cell-based. The gist of the method: (§2)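 Cells given sugar analog (0, 25 or 50 μM; 12.5 or 25 μM for the azido analog) plus a concentration range of erlotinib or gefitinib, and growth inhibition measured. Synergy expressed as Combination Index, CI = D1/(Dx)1 + D2/(Dx)2, plotted against percent inhibition. At least 3 biological replicates; mean ± SEM.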

For assay [10], the system named is SW1990. The assay is described as follows: Potentiation of gefitinib-induced antiproliferative effect against human SW1990 cells pre-treated with 50 uM compound for 48 hrs […] for additional after 72 hrs by cell counting method. It is filed as functional, cell-based. The essentials: as §2
The subject of assay [11] is SW1990. Put plainly: Potentiation of gefitinib-induced antiproliferative effect against human SW1990 cells assessed as combination index pre-treated with 50 uM compound for 48 hrs […] for additional after 72 hrs by cell counting method. The assay is classed as functional. The essentials:
as §2

Assay [12] relates to SW1990. Put plainly: Potentiation of erlotinib-induced antiproliferative effect against human SW1990 cells assessed as combination index pre-treated with 50 uM compound for 48 hrs followed by erlotinib exposure for additional after 72 hrs by cell counting method. It is filed as functional. The gist of the method:
as §2

Assay [13] relates to SW1990. The assay is described as follows: Potentiation of erlotinib-induced antiproliferative effect against human SW1990 cells pre-treated with 25 uM compound for 48 hrs followed by erlotinib exposure for additional after 72 hrs by cell counting method. The assay is classed as functional, cell-based. The gist of the method: as §2
In assay [14] the test system is SW1990. The assay is described as follows: Potentiation of gefitinib-induced antiproliferative effect against human SW1990 cells pre-treated with 25 uM compound for 48 hrs […] for additional after 72 hrs by cell counting method. The assay is classed as functional, cell-based. The gist of the method:
as §2

The test system of assay [15] is SW1990. Put plainly: Potentiation of erlotinib-induced antiproliferative effect against human SW1990 cells assessed as combination index pre-treated with 12.5 and 25 uM compound for 48 hrs followed by erlotinib exposure for additional after 72 hrs by cell counting method. The assay is classed as functional. The essentials: as §2
The test system of assay [16] is SW1990. Put plainly: Inhibition of cell proliferation of human SW1990 cells at <25 uM after 72 hrs by cell counting method.

SMILES strings stand for the structures. Active and inactive are the calls of the source.

As to `CCCC(=O)OC1O[C@H](CO)[C@@H](OC(=O)CCC)[C@H](OC(=O)CCC)[C@@H]1NC(C)=O` (stereo partly specified), the fold change (FC) in assay [1] amounted to 2. The inhibition entry (in [2]; in [3]; in assay [4]; with SW1990 [7]) was “Active” in each case. Besides, in the assay on SW1990 [5], the result was inactive. Moreover, the inhibition result in [6] was “Dose-dependent effect”. In addition, the inhibition result in the assay with SW1990 [8] is “inactive”. Further, the result with SW1990 [9], with SW1990 [10], in the assay with SW1990 [13] and in the assay with SW1990 [14] was Active. For the same compound, the CI in the assay on SW1990 [11] and in the assay with SW1990 [12] was 0.23 throughout.

For `CCCC(=O)OC1O[C@H](CO)[C@@H](OC(=O)CCC)[C@H](OC(=O)CCC)[C@@H]1NC(=O)CN=[N+]=[N-]` (stereo partly specified), in the assay on SW1990 [15], the CI is 0.34. Further, the inhibition result in the assay with SW1990 [16] is “Active”.
